Laboratory results reported in ChEMBL document CHEMBL1127450, “Synthesis and antiviral activity evaluation of some aminoadamantane derivatives” (1994).
Values after ≈ are worked out from the molar mass of the structure shown.

Key:
Type in all cases: functional
[1] = tested on: HEF; assay: Tested for minimum inhibitory concentration required to reduce virus-induced cytopathicity by 50% on HEF cell line infected with HSV-2 virus; settings: Homo sapiens
In short: (§1)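 Human embryonic skin-muscle fibroblasts (HEF) were infected with the stated virus. The value is the concentration that reduces virus-induced cytopathicity by 50%. Values are averages of at least two separate experiments.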

[2] = tested on: HEF; assay: Tested for minimum inhibitory concentration required to reduce virus-induced cytopathicity by 50% on HEF cell line infected with vesicular stomatitis virus; settings: Homo sapiens; in short: as §1
[3] = tested on: HEF; assay: Tested for minimum inhibitory concentration required to reduce virus-induced cytopathicity by 50% on HEF cell line infected with vaccinia virus; settings: Homo sapiens; in short: as §1
[4] = tested on: HeLa; assay: Tested for minimum inhibitory concentration required to cause a microscopically detectable alteration of normal cell morphology by 50% on HeLa cell line; settings: Homo sapiens
In short: (§2)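 HeLa (human epithelial), MDCK (Madin-Darby canine kidney) or Vero (African green monkey kidney) cells were scored by microscopy. The value is the minimum concentration that causes a detectable alteration of normal cell morphology. Values are averages of at least two separate experiments.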

[5] = tested on: HEF; assay: Tested for minimum inhibitory concentration required to reduce virus-induced cytopathicity by 50% on HEF cell line infected with thymidine kinase-deficient herpes simplex virus type 1 (TK-HSV-1); settings: Homo sapiens; in short: as §1
[6] = tested on: HEF; assay: Tested for minimum inhibitory concentration required to reduce virus-induced cytopathicity by 50% on HEF cell line infected with HSV-1 virus; settings: Homo sapiens; in short: as §1
[7] = tested on: Vero; assay: Tested for minimum inhibitory concentration required to cause a microscopically detectable alteration of normal cell morphology by 50% on vero cell line; settings: Chlorocebus sabaeus; in short: as §2
[8] = tested on: Vero; assay: Tested for minimum inhibitory concentration required to reduce virus-induced cytopathicity by 50% on vero cell line infected with semliki forest virus; settings: Chlorocebus sabaeus
In short: (§3)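 HeLa (human epithelial), MDCK (Madin-Darby canine kidney) or Vero (African green monkey kidney) cells were infected with the stated virus. The value is the concentration that reduces virus-induced cytopathicity by 50%. Values are averages of at least two separate experiments.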

[9] = tested on: HEF; assay: Tested for minimum inhibitory concentration required to cause a microscopically detectable alteration of normal cell morphology by 50% on HEF cell line; settings: Homo sapiens
In short: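 Human embryonic skin-muscle fibroblasts (HEF) were used. The value is the minimum concentration that causes a microscopically detectable alteration of normal cell morphology. Values are averages of at least two separate experiments.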

[10] = tested on: Vero; assay: Tested for minimum inhibitory concentration required to reduce virus-induced cytopathicity by 50% on vero cell line infected with Reo 1 virus; settings: Chlorocebus sabaeus; in short: as §3
[11] = tested on: CCRF-CEM; assay: Tested for minimum inhibitory concentration required to reduce virus-induced cytopathicity by 50% was evaluated on CEM cell line infected with HIV-1 virus; settings: Homo sapiens
[12] = tested on: Vero; assay: Tested for minimum inhibitory concentration required to reduce virus-induced cytopathicity by 50% on vero cell line infected with coxsackie B4 virus; settings: Chlorocebus sabaeus; in short: as §3
[13] = tested on: CCRF-CEM; assay: Tested for minimum inhibitory concentration required to reduce virus-induced cytopathicity by 50% on CEM cell line infected with HIV-2 virus; settings: Homo sapiens
[14] = tested on: MDCK; assay: Tested for minimum inhibitory concentration required to reduce virus-induced cytopathicity by 50% on MDCK cell line infected with influenza A virus; settings: Canis lupus familiaris; in short: as §3
[15] = tested on: HeLa; assay: Tested for minimum inhibitory concentration required to reduce virus-induced cytopathicity by 50% on HeLa cell line infected with polio 1 virus; settings: Homo sapiens; in short: as §3
[16] = tested on: MDCK; assay: Tested for minimum inhibitory concentration required to reduce virus-induced cytopathicity by 50% on MDCK cell line infected with influenza B virus; settings: Canis lupus familiaris; in short: as §3
[17] = tested on: HEF; assay: Tested for minimum inhibitory concentration required to reduce […] by 50% on HEF cell line; settings: Homo sapiens
In short: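 Human embryonic lung fibroblasts (HEF) were used for cell proliferation. The value is the concentration that reduces cell proliferation by 50%. Values are averages of at least two separate experiments.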

[18] = tested on: CCRF-CEM; assay: Tested for minimum inhibitory concentration required to reduce virus-induced cell viability by 50% on CEM cell line; settings: Homo sapiens
[19] = tested on: HeLa; assay: Tested for minimum inhibitory concentration required to reduce virus-induced cytopathicity by 50% on HeLa cell line infected with RSV virus; settings: Homo sapiens; in short: as §3
[20] = tested on: Vero; assay: Tested for minimum inhibitory concentration required to reduce virus-induced cytopathicity by 50% on vero cell line infected with parainfluenza 3 virus; settings: Chlorocebus sabaeus; in short: as §3
[21] = tested on: MDCK; assay: Tested for minimum inhibitory concentration required to cause a microscopically detectable alteration of normal cell morphology by 50% on MDCK cell line; settings: Canis lupus familiaris; in short: as §2
[22] = tested on: Vero; assay: Tested for minimum inhibitory concentration required to reduce virus-induced cytopathicity by 50% on vero cell line infected with sindbis virus; settings: Chlorocebus sabaeus; in short: as §3
[23] = tested on: Vero; assay: Tested for minimum inhibitory concentration required to cause a microscopically detectable alteration of normal cell morphology by 50% on Vero cell line; settings: Chlorocebus sabaeus; in short: as §2

| SMILES | MIC50 [1] [µg/mL] | MIC50 [2] [µg/mL] | MIC50 [3] [µg/mL] | MIC50 [4] [µg/mL] | MIC50 [5] [µg/mL] | MIC50 [6] [µg/mL] | MIC50 [8] [µg/mL] | MIC50 [9] [µg/mL] | MIC50 [10] [µg/mL] | MIC50 [11] [µg/mL] | MIC50 [12] [µg/mL] | MIC50 [13] [µg/mL] | MIC50 [14] [µg/mL] | MIC50 [15] [µg/mL] | MIC50 [16] [µg/mL] | MIC50 [17] [µg/mL] | MIC50 [18] [µg/mL] | MIC50 [19] [µg/mL] | MIC50 [20] [µg/mL] | MIC50 [21] [µg/mL] | other results |
| --- | --- | --- | --- | --- | --- | --- | --- | --- | --- | --- | --- | --- | --- | --- | --- | --- | --- | --- | --- | --- | --- |
| C1CNC2(C1)C1CC3CC(C1)CC2C3 (stereo not given) | > 200 | > 200 | > 200 | > 200 | > 200 | 200 (≈ 1050 µM) | > 200 | ≥ 400 | > 200 | > 40 | > 200 | > 40 | > 30 | > 200 | > 200 | > 50 | 100 (≈ 523 µM) | > 200 | > 200 | > 200 | MIC50 [7]: ≥ 400 µg/mL; MIC50 [22]: > 200 µg/mL |
| NC1CC12C1CC3CC(C1)CC2C3 (stereo not given) | > 20 | > 20 | > 20 | 40 (≈ 226 µM) | > 20 | > 20 | > 40 | 40 (≈ 226 µM) | > 40 | > 8 | > 40 | > 8 | 30 (≈ 169 µM) | > 20 | > 100 | 80 (≈ 451 µM) | 32 (≈ 180 µM) | 30 (≈ 169 µM) | > 40 | 100 (≈ 564 µM) | MIC50 [23]: 100 µg/mL (≈ 564 µM); MIC50 [22]: > 40 µg/mL |
| CN(C)C1CC12C1CC3CC(C1)CC2C3 (stereo not given) | > 200 | > 200 | > 200 | ≥ 400 | > 200 | > 200 | > 400 | ≥ 400 | 400 (≈ 1950 µM) | > 200 | > 400 | > 200 | 6 (≈ 29.2 µM) | > 400 | > 100 | > 200 | > 200 | > 200 | 100 (≈ 487 µM) | 100 (≈ 487 µM) | MIC50 [7]: > 400 µg/mL; MIC50 [22]: > 400 µg/mL |
| CNCC1CC12C1CC3CC(C1)CC2C3 (stereo not given) | > 20 | > 20 | > 20 | 40 (≈ 195 µM) | > 20 | > 20 | > 20 | 40 (≈ 195 µM) | > 20 | > 8 | > 20 | > 8 | > 20 | > 20 | > 20 | 50 (≈ 243 µM) | 4 (≈ 19.5 µM) | 30 (≈ 146 µM) | > 20 | 20 (≈ 97.4 µM) | MIC50 [7]: 40 µg/mL (≈ 195 µM); MIC50 [22]: > 20 µg/mL |
| CN(C)CC1CC12C1CC3CC(C1)CC2C3 (stereo not given) | > 20 | > 20 | > 20 | 100 (≈ 456 µM) | > 20 | > 20 | > 70 | 40 (≈ 182 µM) | > 70 | > 40 | > 70 | > 40 | > 40 | > 70 | > 100 | 95 (≈ 433 µM) | 23 (≈ 105 µM) | 40 (≈ 182 µM) | > 70 | 70 (≈ 319 µM) | MIC50 [7]: 100 µg/mL (≈ 456 µM); MIC50 [22]: > 70 µg/mL |
